Molecules are shown by their SMILES.

This data set in a line: Dissociation constant, pKa by potentiometric titration method. Format: physicochemical. In a few lines:
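Each compound dissolved in ionic-strength-adjusted water (0.15 M), titrated with 0.5 M KOH up to pH 11. Steps capped at 0.2 pH units; each point recorded once drift fell below 0.002 pH/min. Electrode checked in pH 7.00 buffer and calibrated by blank titration daily.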
In general, pKa refers to the negative logarithm of the acid dissociation constant. A lower pKa goes with a group that gives up its proton readily. In turn, `CCCN1CCN(c2ccccc2)CC1` yielded a pKa of 7.96.

`CCCN1CCN(c2cccc(C)c2)CC1` displayed a pKa of 7.83.

In turn, `CCCN1CCN(c2ccc(Cl)cc2)CC1` displayed a pKa of 7.83.

For `CCCN1CCN(c2ccc(OC)cc2)CC1`, the pKa stood at 7.88.

Consider `CCCN1CCN(c2cccc(Cl)c2)CC1`, for which the pKa came out at 7.83.

`CCCN1CCN(c2cccc(C(F)(F)F)c2)CC1` returned a pKa of 7.81.

`CCCN1CCN(c2ccc(C(N)=O)cc2)CC1` yielded a pKa of 7.84.

Consider `CCCN1CCN(c2cccc(OC)c2)CC1`, for which the pKa came out at 7.86.

The compound `CCCN1CCN(c2ccc([N+](=O)[O-])cc2)CC1` came in with a pKa of 7.59.

Compound `CCCN1CCN(c2ccccc2C)CC1` came in with a pKa of 8.39.

On to `CCCN1CCN(c2cccc(C(N)=O)c2)CC1`, for which the pKa came to 7.76.

On to `CCCN1CCN(c2ccccc2OC)CC1`, for which the pKa came out at 8.29.

`CCCN1CCN(c2ccccc2C#N)CC1` registered a pKa of 7.92.

Take `CCCN1CCN(c2ccc(C#N)cc2)CC1`: the pKa was 7.78.

`CCCN1CCN(c2cccc(O)c2)CC1` gave a pKa of 7.82. The pKa values of the last two compounds are within 0.2 log units of each other.

Compound `CCCN1CCN(c2ccccc2C(F)(F)F)CC1` came in with a pKa of 8.8.

Take `CCCN1CCN(c2ccccc2Cl)CC1`: the pKa stood at 8.07.

In turn, `CCCN1CCN(c2cccc(C#N)c2)CC1` showed a pKa of 7.67.

In the case of `CCCN1CCN(c2ccccc2[N+](=O)[O-])CC1`, the pKa came to 7.94.

`CCCN1CCN(c2cccc([N+](=O)[O-])c2)CC1` gave a pKa of 7.7.

In the case of `CCCN1CCN(c2ccc(C)cc2)CC1`, the pKa was determined as 7.92.

On to `CCCN1CCN(c2ccccc2C(N)=O)CC1`, for which the pKa worked out at 8.14.

Take `CCCN1CCN(c2ccc(O)cc2)CC1`: the pKa stood at 7.92.

For `CCCN1CCN(c2ccc(C(F)(F)F)cc2)CC1`, the pKa is 7.84.

With `CCCN1CCN(c2ccccc2O)CC1`, the pKa amounted to 8.05.

Values taken from ChEMBL document CHEMBL1143328, “Determination of 1-aryl-4-propylpiperazine pKa values: the substituent on aryl modulates basicity” (Bioorg Med Chem, 2009).
